NALP3 yeast inh – NALP3 inflammasome inhibitors in reconstituted yeast, primary screen, luminescence, uHTS. Yeast reconstituted NLRP3/ASC/caspase-1, beta-gal luminescence, 24 h. inhibition, % at 10 µM. 330,000 tested, 0.39% active. AID 2825, 2010;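 active = inhibition of 50% or more; inactive = inhibition below 50%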
Beta cell apopt – inhibitors of cytokine-induced beta cell apoptosis, primary screen, luminescence; 300,000 tested, 0.8% active; AID 435005, 2010; protection from apoptosis, % (no concentration beside the values); INS-1E cytokine-induced death, ATP luminescence, 48 h; percent of positive-control rescue, neutral wells zero;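 active = Every replicate reaches about 75%, or at least half do and their mean reaches it too, limit read from the data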;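 note: higher means more ATP so stronger rescue from cytokine killing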
Calb FLC – C. albicans growth inhibition with fluconazole, primary screen, CaCi-2 strain, Alamar Blue fluorescence. growth inhibition, % (test concentration not listed). 300,000 tested, 0.57% active. AID 1979, 2009. C. albicans CaCi-2 + fluconazole, 48 h;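 active = growth inhibition above about 58% in most replicates, limit read from the data, passing the limit was not always enough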;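 note: all wells also contain fluconazole at 8 µg/ml as a sub-toxic cotreatment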
Mdm2 MdmX PPI – inhibitors of human Mdm2-MdmX association, primary screen, cell-based, luminescence, split luciferase, SaOS-2, uHTS | Protein Mdm4 (Homo sapiens) + E3 ubiquitin-protein ligase Mdm2 (Homo sapiens), … | SaOS-2 split-luciferase Mdm2/MdmX complementation | inhibition, % at 8 µM | 330,000 tested, 3% active;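 active = inhibition of at least 50% at 8 µM in the primary screen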
T cruzi inh – inhibitors of intracellular T. cruzi growth, primary screen, luminescence, NIH3T3 host cells; 300,000 tested, 1.4% active; T. cruzi beta-gal in NIH3T3, 90 h; inhibition, % (test concentration not listed);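 active = mean inhibition across valid replicates above about 55%, limit read from the data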;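 note: signal also drops with host cell toxicity which is not excluded here; higher percent means less beta-gal luminescence so fewer parasites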
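System: Mouse NIH/3T3 fibroblasts infected with β-gal-expressing T. cruzi Tulahuen C4 | Quantity: NIH/3T3 cells, 5,000 per well | Reagent: 5000 reporter trypomastigotes per well | Dosing: Compound pinned at 50 nL/well, DMSO | Schedule: 3 h host attachment, then at least 90 h co-culture | Detection: GalScreen luminescence, 60 min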
CSC inhib – cancer stem cell viability inhibitors, primary screen, luminescence. 300,000 tested, 1.1% active. inhibition, % at 7.5 µM. cancer stem cell-like cells viability; in the data active = inhibition above about 75%; tested in HMLE shEcad cells
A number is an active result; 0 = inactive; ? = inconclusive; - = no result shown. This is a sample that favours compounds with a hit; in the whole collection about 5.3% have one here.

SMILES | NALP3 yeast inh | Beta cell apopt | Calb FLC | Mdm2 MdmX PPI | T cruzi inh | CSC inhib
O=S(=O)(c1ccc(Cl)c(Cl)c1)c1snnc1-c1ccccc1 | - | - | 95 | - | 0 | -
COc1ccc(OC)c(NC(=O)Cn2cc(C(=O)c3ccco3)c3ccccc32)c1 | 0 | 0 | 0 | 0 | 0 | 0
Cc1cc(C)c(C)c(C(=O)CSc2nnc(-c3ccc4[nH]c(C)c(C)c4c3)o2)c1C | 0 | 0 | 0 | 0 | 55 | 0
CCOc1ccc2nc(NC(=O)CSc3nnnn3C3CCCCC3)sc2c1 | 0 | 0 | 0 | 0 | 56 | 0
CCOc1ccc(S(=O)(=O)N(C)c2ccc(OCC(=O)Nc3nc4ccccc4s3)cc2)cc1 | 0 | 91.6 | 0 | 0 | 0 | 0
COC(=O)c1[nH]c2ccc(C)cc2c1NC(=O)CN1CCCc2ccccc21 | 0 | 0 | 0 | 0 | 85.3 | 0
Cc1ccc(C(=O)NNC(=O)CSc2nnc(CNc3ccc(F)cc3)n2C)cc1 | 0 | 0 | 0 | 0 | 0 | 0
CCOc1ccc(C(=O)Nc2ccc(Cc3ccncc3)cc2)cc1Br | 0 | - | 0 | 0 | 74 | 0
O=[N+]([O-])c1cc(-c2csc(NCCc3nc4cc(C(F)(F)F)ccc4n3CCCO)n2)ccc1Cl | 0 | 0 | 0 | 0 | 0 | 0
Cc1ccc(NC(=O)c2cnc(N3CCN(c4ccccn4)CC3)c3ccccc23)c(Br)c1 | - | 0 | 0 | - | 0 | 0
O=C(COc1cccnc1[N+](=O)[O-])N1N=C(c2ccc(Cl)cc2)CC1c1ccco1 (configuration not stated) | 0 | 0 | 0 | 0 | 56.5 | 0
CC(C)C(NC(=O)C12CC3CC(CC(C3)C1)C2)C(=O)N/N=C/C1=C(N2CCOCC2)C(=C\c2cccc([N+](=O)[O-])c2)/CC1 (configuration not stated) | 0 | 0 | 0 | 0 | 56 | -
Cc1ccc(-c2csc(NC(=O)c3ccc([N+](=O)[O-])o3)n2)cc1 | 0 | 0 | 0 | 0 | 70 | 127
CCC(=NCc1ccc(Cl)c(Cl)c1)c1nc(-c2ccco2)oc1O | 0 | 0 | 0 | 0 | 0 | 102.3
Cc1cccc(-c2cc3nc(C)cc(NCCCn4ccnc4)n3n2)c1 | 0 | 0 | 0 | 0 | 0 | 0
Cc1ccc(-n2ncc3c(=O)n(CC(=O)N(C)C)cnc32)cc1 | 0 | - | 0 | 0 | 0 | 0
CCn1c(-c2cccn(Cc3ccccc3)c2=O)n[nH]c1=S | 0 | 0 | 0 | 0 | 0 | 0
Cc1ccc(-n2nnnc2-c2cccc(C)c2)cc1 | 0 | 0 | 0 | 0 | 0 | 0
COCc1nnc(NC(=O)c2ccc(S(=O)(=O)N3CCCc4ccccc43)cc2)o1 | 0 | 0 | 92 | 0 | 0 | 0
N=c1n(Cc2ccccc2)c2ccccc2n1Cc1ccccc1 | 0 | 0 | 0 | 0 | 0 | -
O=C(NC1CCN(S(=O)(=O)c2cccc([N+](=O)[O-])c2)CC1)C1CCCCC1 | 0 | 0 | 0 | 0 | 0 | 0
O=C(NNc1cc(Cl)cc(Cl)c1)C1CCC1 | 0 | 0 | 0 | 0 | 0 | 0
CN1C(C)(C)CCCC1(C)C | 0 | 0 | - | 0 | - | 0
CCOC(=O)c1c(C)[nH]c(C(=O)N/N=C\c2ccccc2O)c1C | - | 76.9 | 0 | - | 0 | 79.4
Cc1[nH]c2ccc(F)cc2c1CCN(Cc1cccnc1)C(=S)Nc1ccccc1 | 0 | 0 | 0 | 0 | 60 | 0
SMILES | NALP3 yeast inh | Beta cell apopt | Calb FLC | Mdm2 MdmX PPI | T cruzi inh | CSC inhib
Clc1ccc(COc2cccc(CNCc3ccncc3)c2)cc1 | 0 | 0 | ? | 0 | 70.1 | 0
O=C(Nc1ccc([N+](=O)[O-])cc1)Nc1nc(-c2ccc(Cl)s2)cs1 | - | 129 | 0 | - | 0 | 97
Cc1nn(-c2ccccc2)c2c1cc1c(=O)n(C)c(=O)nc-1n2-c1ccccc1F | 0 | 0 | 0 | 0 | 0 | 0
CC1CCC(C(C)C)C(OCC(O)CNC(C)(C)C)C1 (configuration not stated) | 0 | 0 | 0 | 0 | 0 | 0
CCC1Oc2ccc(C)cc2N(CC(=O)N(Cc2cccnc2)Cc2cccc(F)c2)C1=O (configuration not stated) | 0 | 0 | 0 | 0 | 59.5 | 0
Cc1ccsc1/C=C(\C(=O)c1ccc(OC(C)C)cc1)c1nc2ccccc2o1 | 0 | 0 | 0 | 0 | 68 | 0
